Series [1] concerns the target T1, CYP2C9 (Homo sapiens, UniProt P11712). The series is described as follows: Inhibition of CYP2C9 at 5 uM by fluorsecence-based assay.
Series [2] has as its system hERG potassium channel KCNH2 (Homo sapiens). Put plainly: Inhibition of human ERG potassium channel (hERG) at 1 uM by fluorescence polarization assay.
A short description of series [3]: (§1) Inhibition of human MAPK phosphorylation in MDA-MB-231 cells at 100 uM after 30 mins by Western blot analysis. The format is cell-based. The conditions noted are these: MDA-MB-231, 0.5 h. An outline of the steps: (§2)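 MDA-MB-231 cells were exposed to 100 μM compound or 1% DMSO for 30 min and lysed in RIPA buffer with protease and phosphatase inhibitors. Equal protein was run on 4-12% gels under non-reducing conditions and transferred to nitrocellulose. Detection used HRP secondary antibody and chemiluminescence.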

Series [4] deals with hERG potassium channel KCNH2 (Homo sapiens). Put plainly: Inhibition of human ERG channel at 25 uM =.
The target in series [5] is Cytochrome P450 2C9 (Homo sapiens, UniProt P11712). Put plainly: Inhibition of CYP2C9 at 1 uM by fluorsecence-based assay. It counts as ADME. A digest of the protocol: (§3)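 Fluorescence-based CYP2C9 assay measuring inhibition of fluorescent substrate metabolism at the stated concentration. Sulphaphenazole at 5 μM served as positive control.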
Sequence of Cytochrome P450 2C9 (P11712 whole entry): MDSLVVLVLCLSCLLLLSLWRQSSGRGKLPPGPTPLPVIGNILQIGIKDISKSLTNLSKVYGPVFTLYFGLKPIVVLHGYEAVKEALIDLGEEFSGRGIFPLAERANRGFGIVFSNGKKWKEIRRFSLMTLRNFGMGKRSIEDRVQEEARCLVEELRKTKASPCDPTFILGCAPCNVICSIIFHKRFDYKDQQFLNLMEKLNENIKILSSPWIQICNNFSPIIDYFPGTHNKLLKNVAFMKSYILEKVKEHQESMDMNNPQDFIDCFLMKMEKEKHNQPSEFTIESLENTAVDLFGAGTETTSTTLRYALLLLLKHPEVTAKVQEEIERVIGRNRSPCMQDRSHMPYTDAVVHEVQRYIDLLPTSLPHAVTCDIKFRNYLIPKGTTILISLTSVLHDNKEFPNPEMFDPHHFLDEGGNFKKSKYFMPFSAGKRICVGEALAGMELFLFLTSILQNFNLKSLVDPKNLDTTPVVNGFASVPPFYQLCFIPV
For series [6], the system named is Nucleic Acid. The series is described as follows: Displacement of ethidium bromide from salmon sperm DNA at 1 uM by fluorescence assay. The format is nucleic-acid assay. The conditions noted are these: Salmonidae. An outline of the steps:
(§4)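 Fluorescent intercalator displacement: loss of fluorescence from ethidium bromide bound to salmon sperm DNA, excitation 530 nm, at the stated compound concentration.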

In series [7] the target is Proto-oncogene tyrosine-protein kinase Src (Homo sapiens) (UniProt P12931). Put plainly: Inhibition of human SRC phosphorylation in MDA-MB-231 cells at 100 uM after 30 mins by Western blot analysis. The format is cell-based. An outline of the steps: as §2
Sequence of Proto-oncogene tyrosine-protein kinase Src (Homo sapiens) (P12931 2-536 limits assumed): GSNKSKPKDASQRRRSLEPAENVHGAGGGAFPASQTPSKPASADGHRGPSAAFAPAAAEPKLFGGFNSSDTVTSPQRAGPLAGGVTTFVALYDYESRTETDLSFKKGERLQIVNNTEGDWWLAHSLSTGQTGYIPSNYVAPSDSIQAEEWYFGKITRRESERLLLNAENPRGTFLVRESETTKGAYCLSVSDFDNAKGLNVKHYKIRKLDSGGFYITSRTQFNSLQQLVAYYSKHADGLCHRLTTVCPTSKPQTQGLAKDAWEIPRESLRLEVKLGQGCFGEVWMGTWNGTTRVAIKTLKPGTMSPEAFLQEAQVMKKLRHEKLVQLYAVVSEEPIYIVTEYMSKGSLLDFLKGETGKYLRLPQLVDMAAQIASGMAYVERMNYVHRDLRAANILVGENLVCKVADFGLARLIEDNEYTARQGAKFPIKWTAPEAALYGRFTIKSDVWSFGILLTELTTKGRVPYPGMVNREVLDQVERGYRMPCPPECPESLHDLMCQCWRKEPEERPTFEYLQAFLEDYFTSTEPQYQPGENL
Series [8] deals with Focal adhesion kinase 1 (Homo sapiens) (UniProt Q05397). The series is described as follows: Inhibition of human FAK phosphorylation in MDA-MB-231 cells at 100 uM after 30 mins by Western blot analysis. It counts as cell-based. A digest of the protocol:
as §2

The target of series [9] is Urokinase plasminogen activator surface receptor (Homo sapiens, UniProt Q03405). Put plainly: Displacement of […] peptide from human uPAR expressed in drosophila S2 cells by fluorescence polarization assay. An outline of the steps: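 Soluble human uPAR (residues 1-283), from stably transfected Drosophila S2 cells, was used at 500 nM with 100 nM AE147-FAM. Inhibitor range 0.78-100 μM in 0.01% Triton X-100/PBS, final 2% DMSO, triplicate. Polarization was read immediately at room temperature (ex 485/em 530 nm).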
Sequence of Urokinase plasminogen activator surface receptor (Q03405 whole entry, the tested form may be a part): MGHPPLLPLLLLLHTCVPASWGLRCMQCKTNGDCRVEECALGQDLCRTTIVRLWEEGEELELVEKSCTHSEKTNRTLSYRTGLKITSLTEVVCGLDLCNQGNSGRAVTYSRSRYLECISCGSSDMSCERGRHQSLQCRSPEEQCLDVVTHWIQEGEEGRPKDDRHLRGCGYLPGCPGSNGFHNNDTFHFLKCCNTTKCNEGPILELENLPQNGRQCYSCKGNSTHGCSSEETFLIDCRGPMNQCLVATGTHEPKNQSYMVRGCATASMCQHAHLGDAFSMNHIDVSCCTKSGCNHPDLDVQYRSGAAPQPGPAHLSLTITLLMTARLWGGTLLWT

Series [10] addresses T1, CYP2C9. Put plainly: Inhibition of CYP2C9 at 25 uM by fluorsecence-based assay. The format is ADME. An outline of the steps: as §3
For series [11], the system named is Nucleic Acid. The series is described as follows: Displacement of ethidium bromide from salmon sperm DNA at 25 uM by fluorescence assay. The format is nucleic-acid assay. The conditions noted are these: Salmonidae. An outline of the steps: as §4
For series [12], the system named is hERG potassium channel KCNH2 (Homo sapiens). The series is described as follows: Inhibition of human ERG potassium channel (hERG) at 10 uM by fluorescence polarization assay.
The test system of series [13] is Nucleic Acid. Put plainly: Displacement of ethidium bromide from salmon sperm DNA at 10 uM by fluorescence assay. The format is nucleic-acid assay. The conditions noted are these: Salmonidae. A digest of the protocol: as §4
A short description of series [14]: AUC (0 to infinity) in mouse at 50 mg/kg, po administered as single dose by HPLC-MS/MS analysis. The conditions noted are these: plasma.
In series [15] the test system is MDA-MB-231. The series is described as §1. The format is cell-based. A digest of the protocol: as §2
The target of series [16] is T2, Matrix metalloproteinase-9 (Homo sapiens, UniProt P14780). The series is described as follows: Inhibition of human MMP-9 activity in human MDA-MB-231 cells assessed as ECM degradation at 50 uM after 24 hrs by gelatin zymography assay. It counts as cell-based. An outline of the steps: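 Cells were treated with compound in serum-free medium for 24 h, and conditioned medium was concentrated and protein-normalized. Samples were run on 10% SDS gels containing 1 mg/ml gelatin. Clear bands were quantified after Coomassie staining.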
T2 sequence (P14780 whole entry): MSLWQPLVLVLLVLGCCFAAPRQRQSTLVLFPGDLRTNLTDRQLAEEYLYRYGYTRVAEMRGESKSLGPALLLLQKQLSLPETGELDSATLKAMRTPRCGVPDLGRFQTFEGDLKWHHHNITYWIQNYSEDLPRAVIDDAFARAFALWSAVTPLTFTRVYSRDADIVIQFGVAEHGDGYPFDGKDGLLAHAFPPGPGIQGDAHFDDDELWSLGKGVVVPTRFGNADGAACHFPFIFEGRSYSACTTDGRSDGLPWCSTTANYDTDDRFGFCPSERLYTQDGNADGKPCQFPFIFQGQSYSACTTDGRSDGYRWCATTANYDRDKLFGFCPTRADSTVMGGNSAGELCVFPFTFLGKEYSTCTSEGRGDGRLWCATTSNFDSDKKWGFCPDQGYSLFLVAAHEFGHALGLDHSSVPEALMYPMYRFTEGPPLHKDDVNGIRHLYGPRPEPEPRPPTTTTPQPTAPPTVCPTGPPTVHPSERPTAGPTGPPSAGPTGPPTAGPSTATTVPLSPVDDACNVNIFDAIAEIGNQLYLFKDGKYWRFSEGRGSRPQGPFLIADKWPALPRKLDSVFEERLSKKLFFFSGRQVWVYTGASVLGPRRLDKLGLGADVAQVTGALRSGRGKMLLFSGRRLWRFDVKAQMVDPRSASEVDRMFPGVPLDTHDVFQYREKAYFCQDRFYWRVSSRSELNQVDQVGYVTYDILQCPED

The target in series [17] is T2, Matrix metalloproteinase-9. Put plainly: Inhibition of human MMP-9 activity in human MDA-MB-231 cells assessed as ECM degradation after 24 hrs by gelatin zymography assay. It counts as cell-based.
Series [18] deals with hERG potassium channel KCNH2 (Homo sapiens). Put plainly: Inhibition of human ERG potassium channel (hERG) at 25 uM by fluorescence polarization assay.
Series [19] deals with MDA-MB-231. The series is described as follows: Induction of apoptosis in human MDA-MB-231 cells at 50 uM after 24 hrs by annexin V-FITC and propidium iodide staining relative to control. The format is functional. A digest of the protocol:
(§5)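 MDA-MB-231 grown in DMEM/10% FBS with penicillin/streptomycin, 37 °C, 5% CO2, to 80–90% confluence; exposed to compound or 1% DMSO control for 24 h. Cells detached, washed in cold PBS, 1×10^5 cells in binding buffer stained with annexin V-FITC and propidium iodide 15 min at 25 °C in the dark, analysed by flow cytometry; apoptotic = annexin V+/PI−, necrotic = annexin V+/PI+.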

For series [20], the system named is MDA-MB-231. Put plainly: Antiproliferative activity against human MDA-MB-231 cells assessed as decrease in cell viability after 3 days by MTT assay. The format is functional, cell-based. The conditions noted are these: MDA-MB-231, 72 h. An outline of the steps:
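Cells were grown at 37°C in 10% FBS-DMEM with serially diluted compound, made from 5 mM DMSO stock diluted 1:50 in medium, for 3 days. Viability was read by MTT absorbance at 570 and 630 nm.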

Series [21] has as its system MDA-MB-231. The series is described as follows: Antimetastatic activity in human MDA-MB-231 cells assessed as inhibition of cell invasion after 3 hrs by transwell assay. The conditions noted are these: MDA-MB-231, 3 h. It counts as functional, cell-based.
Series [22] can be described thus: Tmax in mouse at 100 mg/kg, po administered as single dose by HPLC-MS/MS analysis. The format is ADME, organism-based. More on the design: dose 100 mg/kg, route oral. The conditions noted are these: in vivo.
Series [23] in a line: Antitumor activity against human […] cells xenografted in NOD/SCID mouse assessed as decrease in tumor volume at 150 mg/kg, po qd administered 18 days post-implantation measured after 68 days. It counts as functional. More on the design: scale not given: the % may be the effect or the level left. A digest of the protocol: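 Female NOD/SCID mice bearing mammary fat pad TMD-231 tumours were randomized and dosed from day 18 post-implantation by daily oral gavage at 150 mg/kg or vehicle (n = 11). Caliper measurements were taken over 68 days; volume = (shorter² × longer)/2.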

Series [24] in a line: Toxicity in po dosed NOD/SCID mouse xenografted human […] cells. The format is organism-based. The conditions noted are these: in vivo.
Series [25] has as its system MDA-MB-231. Put plainly: Antimetastatic activity in human MDA-MB-231 cells assessed as inhibition of cell migration after 3 hrs by transwell assay. It counts as functional, cell-based. The conditions noted are these: MDA-MB-231, 3 h. A digest of the protocol: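 Serum-starved (4 h) subconfluent cells, 5 × 10^4 in 0.1% FBS DMEM with compound or 1.0% DMSO, were placed in upper chambers of inserts with fibronectin-coated undersides (30 μg/ml). After 3 h at 37°C, 5% CO2, cells on the underside were methanol-fixed, hematoxylin-stained and counted in ten fields (×200). Triplicate; mean ± SE.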

The test system of series [26] is HUVEC. The series is described as follows: Antiangiogenic activity in human HUVEC cells assessed as inhibition of tube formation by matrigel-based tube formation assay.
Series [27] deals with TMB-231. Put plainly: Antitumor activity against human […] cells xenografted in NOD/SCID mouse assessed as reduction in lung metastatic lesions at 150 mg/kg, po qd administered 18 days post-implantation measured after 68 days. It counts as functional, organism-based. More on the design: dose 150 mg/kg. A digest of the protocol: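 Female NOD/SCID mice with mammary fat pad TMD-231 tumours received daily oral gavage at 150 mg/kg or vehicle from day 18 (n = 11). At study end lungs were removed and H&E stained. Metastasis number and size were assessed in 2-5 fields per sample and scored 1+ to 4+ relative to the highest sample by a blinded pathologist.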

For series [28], the system named is MDA-MB-231. Put plainly: Induction of necrosis in human MDA-MB-231 cells at 50 uM after 24 hrs by annexin V-FITC and propidium iodide staining relative to control. It counts as functional. An outline of the steps: as §5
Series [29] relates to MDA-MB-231. The series is described as follows: Antimetastatic activity in human MDA-MB-231 cells assessed as inhibition of cell adhesion after 90 mins by crystal violet staining. The conditions noted are these: MDA-MB-231, 1.5 h. The format is functional, cell-based. An outline of the steps:
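Wells were coated with 15 μg/ml fibronectin for 1 h at room temperature, then blocked with 3% heat-denatured BSA for 1 h at 37°C. Subconfluent cells were trypsinized, quenched with soybean trypsin inhibitor and washed in serum-free medium. 2 × 10^4 cells per well with compound, quadruplicate, 90 min at 37°C. Adherent cells were read by crystal violet at 570 nm; mean ± SE.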

Series [30] can be described thus: Half life in mouse at 100 mg/kg, po administered as single dose by HPLC-MS/MS analysis. The format is ADME, organism-based. More on the design: dose 100 mg/kg, route oral. The conditions noted are these: in vivo.
A short description of series [31]: Apparent oral clearance in mouse at 50 mg/kg administered as single dose by HPLC-MS/MS analysis. The conditions noted are these: in vivo.
Series [32] can be described thus: Cmax in mouse at 100 mg/kg, po administered as single dose after 5 hrs by HPLC-MS/MS analysis. It counts as ADME, organism-based. More on the design: dose 100 mg/kg, route oral. The conditions noted are these: in vivo.
Series [33] concerns MDA-MB-231. The series is described as follows: Induction of apoptosis in human MDA-MB-231 cells assessed as apoptotic cells at 50 uM after 24 hrs by annexin V-FITC and propidium iodide staining (reference value: 4%). It counts as functional. A digest of the protocol:
as §5

The record followed here is ChEMBL document CHEMBL1914358, “Virtual screening targeting the urokinase receptor, biochemical and cell-based studies, synthesis, pharmacokinetic characterization, and effect on breast tumor metastasis” (J Med Chem, 2011).

The source made the active and inactive calls. The calls are words filed in the database; no cut-off is given here. Bounds are passed on as bounds.

T1 sequence (P11712 whole entry): as the sequence (P11712 whole entry) above
Sequence of Focal adhesion kinase 1 (Homo sapiens) (Q05397 2-1052 limits assumed): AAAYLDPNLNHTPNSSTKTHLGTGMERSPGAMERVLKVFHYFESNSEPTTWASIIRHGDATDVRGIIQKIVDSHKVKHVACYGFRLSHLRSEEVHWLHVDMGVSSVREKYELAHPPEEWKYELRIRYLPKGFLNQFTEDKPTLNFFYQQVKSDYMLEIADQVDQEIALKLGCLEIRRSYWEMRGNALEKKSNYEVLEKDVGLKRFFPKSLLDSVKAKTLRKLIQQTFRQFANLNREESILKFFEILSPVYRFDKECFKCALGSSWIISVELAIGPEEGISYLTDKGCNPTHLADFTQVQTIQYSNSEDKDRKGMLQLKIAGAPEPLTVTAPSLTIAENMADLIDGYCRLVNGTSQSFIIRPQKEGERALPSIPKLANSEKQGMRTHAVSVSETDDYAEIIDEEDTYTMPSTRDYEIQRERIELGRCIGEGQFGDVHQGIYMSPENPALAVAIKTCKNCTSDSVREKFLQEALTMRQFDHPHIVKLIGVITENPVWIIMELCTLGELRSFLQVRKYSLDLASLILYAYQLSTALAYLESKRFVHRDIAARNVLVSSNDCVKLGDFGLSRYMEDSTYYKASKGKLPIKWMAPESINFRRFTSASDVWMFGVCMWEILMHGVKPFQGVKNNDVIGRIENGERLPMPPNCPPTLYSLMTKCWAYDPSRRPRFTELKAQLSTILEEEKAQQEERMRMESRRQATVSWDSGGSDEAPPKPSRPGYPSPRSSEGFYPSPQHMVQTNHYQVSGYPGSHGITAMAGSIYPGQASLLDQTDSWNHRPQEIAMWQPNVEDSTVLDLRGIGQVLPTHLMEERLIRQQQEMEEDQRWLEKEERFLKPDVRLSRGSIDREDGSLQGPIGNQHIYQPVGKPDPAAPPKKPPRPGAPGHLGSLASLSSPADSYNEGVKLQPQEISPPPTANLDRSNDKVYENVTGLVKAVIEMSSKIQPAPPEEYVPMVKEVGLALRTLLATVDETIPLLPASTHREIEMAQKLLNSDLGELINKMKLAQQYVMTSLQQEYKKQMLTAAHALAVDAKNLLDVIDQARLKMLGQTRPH

In series [1], `Nc1ccc(S(=O)(=O)Nc2ccnn2-c2ccccc2)cc1` [SULFAPHENAZOLE] displayed an inhibition at 5 µM of 69%.
Take `c1ccc(C[C@H](CCNCc2ccc3c(c2)OCO3)c2ccc3c(c2)OCO3)cc1` (racemic): the inhibition result in [2], in [4] and in series [12] was “Active” throughout. Further, half-maximal inhibition in [3] (IC50) required 20 µM. In [5], the “inhibition (INH)” value is on record as “Active”. In addition, the inhibition result in [6], in [7], in series [8] and in series [13] was “inactive” in each case. In addition, in [9], the Activity result is “Dose-dependent effect”. Besides, the inhibition at 25 µM in series [10] turned out to be 80%. This compound gave an inhibition in series [11] of 30%.
Regarding `Cc1cc(C)cc(NC(=O)c2cnn(-c3ccc(C(C)C)cc3)c2C2CCNCC2)c1`, the AUC(0-inf) in series [14] worked out at 47200 ng·h/mL. Besides, the inhibition entry in series [15] is “Active”. Moreover, the inhibition is 93% in series [16], “Dose-dependent effect” in series [17], 60% in series [18] and under 10% in [11]. The IC50 in series [17] was determined as 25 µM; in [20], 6 µM; in series [21] it was 30 µM; in series [25], 40 µM; in series [26], 3 µM; in series [29] it was 45 µM. For the same compound, the inhibition entry in [6] and in [13] was “inactive” throughout. The Activity was 51% in [19], “Dose-dependent effect” in series [9], 20% in series [23] and 21% in series [28]. Moreover, the Tmax in series [22] turned out to be 1 h. In series [24], the MTD was 150 mg/kg. Besides, in series [27], the result was Active. For the same compound, the inhibition at 25 µM in series [10] was found to be 20%. In series [30], this compound gave a half-life of 2.18 h. Besides, the CL/F in series [31] was 0.7 mL/min. The compound also gave a Cmax in series [32] of 4410 ng/mL.
Regarding `CN(C)c1ccc(CNCCC(Cc2ccccc2)c2ccc3c(c2)OCO3)cc1` (racemic), the inhibition entry in series [15] was “Active”. Moreover, the values for the inhibition result in series [17] and in series [11] were “Dose-dependent effect” and 30%, respectively. The “inhibition (INH)” value in series [5] is “Active”. The inhibition entry in series [6] and in [13] was “inactive” throughout. This compound gave a Ki in series [9] of 20 µM. Also, the Activity was 22% in series [28] and 46% in [33]. In series [10], this compound yielded an inhibition at 25 µM of 80%.
